Experimental data: ChEMBL document CHEMBL4334455, “Synthesis of Usnic Acid Derivatives and Evaluation of Their Antiproliferative Activity against Cancer Cells” (J Nat Prod, 2019)
Calls of active or inactive are those of the source. The calls are words filed in the database; no cut-off is given here.

Experiments:
[1] = tested on: MCF7; experiment: Antiproliferative activity against human MCF7 cells assessed as reduction in cell viability after 24 hrs by MTT assay; format: functional, cell-based; conditions: MCF7, 24 h
In short: (§1)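 Cells seeded at 4 × 10³/well for 24 h runs and for PC-3, or 2 × 10³/well for MCF-7 and HeLa 48 h runs, and attached overnight. Medium replaced with compound-containing medium for 24 or 48 h. MTT (4 mg mL⁻¹) added for the final 3 h, formazan dissolved in DMSO, absorbance read at 570 nm (reference 660 nm). IC₅₀ calculated from at least three independent experiments in duplicate, mean ± SE.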

[2] = tested on: HeLa; experiment: Antiproliferative activity against human HeLa cells assessed as reduction in cell viability after 24 hrs by MTT assay; format: functional, cell-based; in short: as §1
[3] = tested on: HeLa; experiment: Antiproliferative activity against human HeLa cells assessed as reduction in cell viability after 48 hrs by MTT assay; format: functional, cell-based; conditions: Homo sapiens, HeLa, 48 h; in short: as §1
[4] = tested on: PC-3; experiment: Antiproliferative activity against human PC3 cells assessed as reduction in cell viability after 24 hrs by MTT assay; format: functional, cell-based; conditions: PC-3, 24 h; in short: as §1
[5] = tested on: PC-3; experiment: Antiproliferative activity against human PC3 cells assessed as reduction in cell viability after 48 hrs by MTT assay; format: functional, cell-based; conditions: PC-3, 48 h; in short: as §1
[6] = tested on: MCF7; experiment: Induction of cell cycle arrest in human MCF7 cells assessed as accumulation of cells at G0/G1 phase at 2.9 uM after 24 hrs by Propidium iodide staining based flow cytometric analysis (reference value: 47.8 +/- 0.42%); format: functional
[7] = tested on: MCF7; experiment: Induction of cell cycle arrest in human MCF7 cells assessed as accumulation of cells at G0/G1 phase at 8.7 uM after 24 hrs by Propidium iodide staining based flow cytometric analysis (reference value: 47.8 +/- 0.42%); format: functional
[8] = tested on: MCF7; experiment: Induction of cell cycle arrest in human MCF7 cells assessed as accumulation of cells at S phase at 2.9 uM after 24 hrs by Propidium iodide staining based flow cytometric analysis (reference value: 23.75 +/- 1.87%); format: functional
[9] = tested on: MCF7; experiment: Induction of cell cycle arrest in human MCF7 cells assessed as accumulation of cells at S phase at 8.7 uM after 24 hrs by Propidium iodide staining based flow cytometric analysis (reference value: 23.75 +/- 1.87%); format: functional
[10] = tested on: MCF7; experiment: Induction of cell cycle arrest in human MCF7 cells assessed as accumulation of cells at G2/M phase at 2.9 uM after 24 hrs by Propidium iodide staining based flow cytometric analysis (reference value: 27 +/- 2.97%); format: functional
[11] = tested on: MCF7; experiment: Induction of cell cycle arrest in human MCF7 cells assessed as accumulation of cells at G2/M phase at 8.7 uM after 24 hrs by Propidium iodide staining based flow cytometric analysis (reference value: 27 +/- 2.97%); format: functional
[12] = tested on: HeLa; experiment: Induction of cell cycle arrest in human HeLa cells assessed as accumulation of cells at G0/G1 phase 2.9 to 8.7 uM after 24 hrs by propidium iodide staining based flow cytometric analysis (reference value: 44%); format: functional
[13] = tested on: HeLa; experiment: Cell cycle arrest in human HeLa cells assessed as reduction in cell population at S phase at 2.9 to 8.7 uM after 24 hrs by propidium iodide staining based flow cytometric analysis; format: functional
[14] = tested on: MCF7; experiment: Anticlonogenic activity against human MCF7 cells assessed as reduction in colony formation at 2.9 to 11.6 uM incubated for 24 hrs followed by recovery period of 2 weeks by culturing cells in drug-free medium by crystal violet staining based assay; format: functional, cell-based
In short: (§2)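 Cells (1 × 10⁶) plated, after 24 h given fresh medium with derivative at 1, 2, 3 or 4 μg mL⁻¹ for 24 h; then trypsinized, counted, 8 × 10² replated into two plates in compound-free medium. After 2 weeks fixed with 6.0% glutaraldehyde, stained with 0.5% crystal violet; colonies of ≥50 cells counted. Mean ± SE of three experiments in duplicate.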

[15] = tested on: HeLa; experiment: Anticlonogenic activity against human HeLa cells assessed as reduction in colony formation at 2.9 to 11.6 uM incubated for 24 hrs followed by recovery period of 2 weeks by culturing cells in drug-free medium by crystal violet staining based assay; format: functional, cell-based; in short: as §2
[16] = tested on: PC-3; experiment: Anticlonogenic activity against human PC3 cells assessed as reduction in colony formation at 2.9 to 11.6 uM incubated for 24 hrs followed by recovery period of 2 weeks by culturing cells in drug-free medium by crystal violet staining based assay; format: functional, cell-based; in short: as §2
[17] = tested on: MCF7; experiment: Anticlonogenic activity against human MCF7 cells assessed as proportion of colony forming cells at 11.6 uM incubated for 24 hrs followed by recovery period of 2 weeks by culturing cells in drug-free medium by crystal violet staining based assay relative to control; format: functional; in short: as §2
[18] = tested on: HeLa; experiment: Anticlonogenic activity against human HeLa cells assessed as proportion of colony forming cells at 11.6 uM incubated for 24 hrs followed by recovery period of 2 weeks by culturing cells in drug-free medium by crystal violet staining based assay relative to control; format: functional; in short: as §2
[19] = tested on: PC-3; experiment: Anticlonogenic activity against human PC3 cells assessed as proportion of colony forming cells at 11.6 uM incubated for 24 hrs followed by recovery period of 2 weeks by culturing cells in drug-free medium by crystal violet staining based assay relative to control; format: functional; in short: as §2
[20] = tested on: MCF7; experiment: Induction of apoptosis in human MCF7 cells assessed as increase in Bax level at 8.7 uM after 24 hrs by immunoblot analysis relative to control; format: functional
In short: (§3)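 Proteins run on SDS-PAGE, transferred to PVDF, blocked in 5% milk/PBS, primary antibody overnight at 4 °C (cleaved PARP, Bax, Bcl-2), secondary 1 h at room temperature. Reprobed for β-actin; densitometry corrected for loading.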

[21] = tested on: MCF7; experiment: Induction of apoptosis in human MCF7 cells assessed as reduction in Bcl-2 expression at 2.9 uM after 24 hrs by immunoblot analysis relative to control; format: functional; in short: as §3
[22] = tested on: MCF7; experiment: Induction of apoptosis in human MCF7 cells assessed as reduction in Bcl-2 expression at 8.7 uM after 24 hrs by immunoblot analysis relative to control; format: functional; in short: as §3
[23] = tested on: MCF7; experiment: Induction of vacuolization in human MCF7 cells assessed as increase in LAMP1 expression at 2.9 uM by Western blot analysis relative to control; format: functional
[24] = tested on: MCF7; experiment: Induction of vacuolization in human MCF7 cells assessed as increase in LAMP1 expression at 8.7 uM by Western blot analysis relative to control; format: functional
In short: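 Lysates were cleared, run on SDS-PAGE and blotted to PVDF, then probed for LAMP1. Blocking was 5% milk in PBS, primary antibody overnight at 4 °C, secondary 1 h at room temperature. Blots were stripped, reprobed for β-actin, and densitometry was corrected for loading.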

[25] = tested on: MCF7; experiment: Antiproliferative activity against human MCF7 cells assessed as reduction in cell growth in presence of early autophagy inhibitor, wortmannin by MTT assay; format: functional, cell-based
[26] = tested on: MCF7; experiment: Induction of endocytosis in human MCF7 cells at 2.9 to 8.7 uM after 24 hrs by lucifer yellow staining based fluorescence microscopic analysis; format: functional, cell-based
In short: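 MCF-7 cells treated 24 h with 2.9 or 8.7 μM derivative, stained with 75 μM Lucifer Yellow, washed, and examined by fluorescence microscopy at 1000×.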

[27] = tested on: MCF7; experiment: Induction of vacuolization in human MCF7 cells at 8.7 uM after 24 hrs in presence of 10 uM Na+/H+ exchange inhibitor, amiloride by light microscopic analysis; format: functional, cell-based
[28] = tested on: MCF7; experiment: Antiproliferative activity against human MCF7 cells assessed as reduction in cell viability at 8.7 uM after 24 hrs in presence of 0.5 uM actin dynamics inhibitor, cytochalasin-D by MTT assay; format: functional, cell-based

IC50 [1] | IC50 [2] | IC50 [3] | IC50 [4] | IC50 [5] | SMILES | Activity [6] | Activity [7] | Activity [8] | Activity [9] | Activity [10] | Activity [11] | Activity [12] | Activity [13] | inhibition [14] | inhibition [15] | inhibition [16] | Activity [17] | Activity [18] | Activity [19] | fold change (FC) [20] | other results
3.2 µM | 1000 nM | 1000 nM | 3.2 µM | 3100 nM | CC(=O)c1c(O)c(C)c(O)c2c1OC1=Cc3onc(C)c3C(=O)[C@]12C | 70.25% | 75.7% | 11.15% | 7.25% | 16.4% | 14.65% | 51 - 65% | Active | Active | Active | Active | <50% | <50% | <50% | 2.1 | fold change (FC) [21]: 0.5; fold change (FC) [22]: 0.2; fold change (FC) [23]: 5.3; fold change (FC) [24]: 5.1; inhibition [25]: Active; Activity [26]: Active; Activity [27]: Active; inhibition [28]: Active
3.1 µM | 1000 nM | 1000 nM | 3.4 µM | 2800 nM | CC(=O)c1c(O)c(C)c(O)c2c1OC1=Cc3onc(C)c3C(=O)C12C (racemic) | 71.85% | 75.45% | 10.1% | 8.35% | 16.2% | 14.02% | 51 - 65% | Active | Active | Active | Active | <50% | <50% | <50% | 1.1 | fold change (FC) [21]: 0.6; fold change (FC) [22]: 0.3; fold change (FC) [23]: 1.3; fold change (FC) [24]: 1.8; inhibition [25]: Active; Activity [26]: Active; Activity [27]: Active; inhibition [28]: Active
